Hits are enriched below; roughly 2.1% of the tested compounds scored in any of these assays.
Cneo AK release – Cryptococcus neoformans lysis via adenylate kinase release | AID 651654 | C. neoformans lysis, adenylate kinase release luminescence, 4 h; normalised: neutral wells 0, clomiphene wells 100 | lysis activity, % at 15 µM | hit rate 0.2% among 360,000;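 active means mean lysis activity across replicates of at least 80%, whatever share of replicates individually reach that level; inactive means mean lysis activity below 80%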
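Test system: log-phase Cryptococcus neoformans yeast cells; Quantity: yeast cell density of 5 × 10^6 cells/mL; Buffer or medium: YPD; Doses: single compound concentration per well; Timing: 4 h at 37 °C static, read 1 h later; Measured by: AK luminescence; Read-out basis: lysis from increased AK signal; Control set: Clomiphene as positive control.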
Xi reactivation – activators of X-chromosome reactivation in mouse fibroblasts | AID 743238 | activation, % at 7.58 µM | hit rate 0.055% among 360,000 | XiGFP mouse fibroblasts, % GFP-positive cells imaging, 3 d; cells co-treated with 5-aza-dC sensitizer; scaled so ellipticine positive control = 100%;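 active means mean normalized replicate activation at least 10% and every replicate at or above 10%; inconclusive means only one of the two criteria met; inactive means mean below 10% and not all replicates reach 10%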
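Assay system – SV40-immortalized XiGFP fibroblast cells, line 68-5-11 · Buffer or medium – DMEM supplemented with 5-aza-dC as sensitizing agent · Dosing – one concentration, pinned · Benchmarks – positive control ellipticine, 6 µM final · Times – 3 days compound exposure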
DENV2 CPE rescue – DENV2-induced cell death inhibition. DENV2-infected cells, cytopathic effect rescue, plate reader. CPE inhibition, % at 9.99 µM. hit rate 1.7% among 350,000; in the data active means CPE inhibition above about 20%, passing the limit was not always enough; inconclusive means no clear call, values can overlap the other calls; tested in BHK-21 cells
Statin myotox sup – protects C2C12 myotubes from simvastatin toxicity; ATP luminescence, 48 h; scaled: DMSO 0, geranylgeraniol control 100; rescue of ATP level, % at 7.49 µM; hit rate 0.78% among 330,000;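 active means mean ATP rescue above about 67%, or every replicate alone reaching that limit, limit read from the data, passing the limit was not always enough; inconclusive means no clear call, values can overlap the other calls; inactive means mean under the limit and some replicate under it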;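 further: myotubes were challenged with 10 µM simvastatin during compound exposure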
Numbers stand for hits; – = inactive; ? = inconclusive; · = no result given.

SMILES | Cneo AK release | Xi reactivation | DENV2 CPE rescue | Statin myotox sup
Cc1cccc(S(=O)(=O)N2CCCCN3[C@H](CO)[C@@H](c4ccc(-c5cccnc5)cc4)[C@@H]3C2)c1 | – | – | – | ·
CCC(=O)N(CC)C[C@@H]1[C@@H](c2ccccc2)[C@H](CO)N1C(C)=O | – | – | 20 | –
O=C(CSCc1cnn(-c2ccccc2)c1-n1cccc1)NCc1cccs1 | – | · | · | 121.0
COc1ccc(C(C)=O)cc1CSc1nnc(Nc2ccccc2)s1 | – | – | · | –
COCC#Cc1ccc([C@@H]2[C@@H](CO)N3CCCCN(S(=O)(=O)c4ccccc4F)C[C@@H]23)cc1 | – | · | 21 | –
CN(C)CC(=O)N1[C@H](CO)[C@@H](c2ccccc2)C12CN(C(=O)c1ccccc1)C2 | · | – | 81 | ·
CN1c2ccc(-c3ccccc3F)cc2[C@H]2[C@H](CCN2C(=O)c2cccc(F)c2)[C@H]1CO | – | – | – | –
CC=Cc1ccc2n(c1=O)C[C@@H]1[C@@H](CO)[C@H](C(=O)NCC(F)(F)F)[C@H]2N1C(C)=O (mixture of isomers) | – | – | 76.1 | –
CN(C)CC(=O)N1[C@H](C#N)[C@H](c2ccc(-c3ccc(C(=O)N(C)C)cc3)cc2)[C@H]1CO | – | – | 37 | –
Cc1cccc(OCCC(=O)Nc2ccc(C)c(S(=O)(=O)N3CCCCC3)c2)c1 | – | – | – | ·
C[C@@H]1CN([C@H](C)CO)C(=O)c2cc(C3=CCCC3)cnc2O[C@@H]1CN(C)Cc1ccc(C(=O)O)cc1 | – | – | – | –
Cc1noc(C)c1NC(=O)N[C@H]1CC[C@H](CCNC(=O)C2CCCC2)O[C@@H]1CO | – | – | 20 | –
CCOc1ccccc1CN1CCNC(=O)C1CC(=O)N(C)CCc1ccccn1 (stereo unspecified) | – | – | – | 118.4
C[C@H](O)C#Cc1ccc([C@H]2[C@H](CO)N3CCCCN(CC4CC4)C[C@@H]23)cc1 | – | – | – | –
COC(=O)COc1ccc2c(c1)O/C(=C\c1cccc([N+](=O)[O-])c1)C2=O | – | – | – | –
C[C@@H]1CCCCO[C@H](CN(C)Cc2ccncc2)[C@H](C)CN([C@@H](C)CO)C(=O)c2cc(NS(=O)(=O)c3ccccc3)ccc2O1 | – | – | 33 | ·
C[C@@H]1CN([C@@H](C)CO)C(=O)c2ccccc2-c2ccccc2CO[C@@H]1CN(C)S(=O)(=O)c1ccc([N+](=O)[O-])cc1 | · | – | – | ·
Nc1nc(SCC(=O)Nc2ccc(Cl)cc2)[nH]c(=O)c1-c1ccccc1 | – | – | – | 121.8
O=C(C[C@H]1CC[C@@H](NC(=O)c2ccc3c(c2)OCO3)[C@H](CO)O1)NCc1ccc(Oc2ccccc2)cc1 | – | – | – | 67.6
Cc1noc(C)c1NC(=O)N(C)C[C@@H]1OCCCC[C@@H](C)Oc2ccc(NC(=O)c3ccncc3)cc2C(=O)N([C@H](C)CO)C[C@H]1C | – | – | – | –
CCCC#Cc1cnc2c(c1)C(=O)N([C@@H](C)CO)C[C@@H](C)[C@H](CN(C)C(=O)NC1CCCC1)O2 | – | – | – | –
C[C@H](CO)N1C[C@H](C)[C@H](CN(C)S(=O)(=O)c2ccc(Cl)cc2)OCc2ccccc2-c2c(n(C)c3ccccc23)C1=O | – | – | – | –
CC(=O)N[C@H]1CC[C@@H](CCNC(=O)C2CCCC2)O[C@@H]1CO | – | – | 27 | –
C[C@H](CO)N1C[C@H](C)[C@H](CN(C)C(=O)CCC(F)(F)F)OCCCC[C@H](C)Oc2ccc(N(C)C)cc2C1=O | – | – | – | –
C[C@H]1CN([C@@H](C)CO)C(=O)c2cc(NC(=O)Nc3cccc4ccccc34)ccc2O[C@H]1CN(C)Cc1ccc(C(=O)Nc2ccccc2N)cc1 | – | – | – | 202.1
SMILES | Cneo AK release | Xi reactivation | DENV2 CPE rescue | Statin myotox sup
O=C(NC1CCC1)[C@H]1[C@H](CO)[C@H]2Cn3c(ccc(C4=CCCC4)c3=O)[C@H]2N1C(=O)C1CCC1 | · | – | – | ·
CC(=O)Nc1cccc(-c2cc(NC(C)=O)c3ncc(-c4cccc(C(C)=O)c4)n3c2)c1 | – | – | – | –
O=C(Cc1ccncc1)NCC[C@@H]1CC[C@@H](NC(=O)C2CCOCC2)[C@H](CO)O1 | – | – | ? | –
C[C@H](CO)N1C[C@H](C)[C@H](CN(C)CC2CC2)Oc2c(NS(=O)(=O)c3ccc(Cl)cc3)cccc2C1=O | – | – | – | –
Cc1noc(C)c1S(=O)(=O)Nc1ccc2c(c1)C(=O)N([C@@H](C)CO)C[C@H](C)[C@H](CN(C)Cc1ccc3c(c1)OCO3)OCCCC[C@H](C)O2 | – | – | 46.5 | ·
CC(C)NC(=O)N(C)C[C@H]1Oc2ncc(C#Cc3ccccc3F)cc2C(=O)N([C@H](C)CO)C[C@@H]1C | – | – | – | –
